An excerpt weighted towards active compounds, which were near 4.2% of everything screened.
M18AAP inhibitor: PfM18AAP inhibitors, malaria aminopeptidase, primary screen, biochemical, QFRET, recombinant enzyme | actives 1.2% (n = 290,000) | inhibition, % at 7.35 µM | AID 1822, 2009 | H-Glu-NHMec fluorogenic cleavage | M18 aspartyl aminopeptidase (Plasmodium falciparum 3D7);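 active = inhibition above the campaign mean inhibition over all tested compounds plus 3 SD, cut at about 28% in these data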
FXN GAA850 act: FXN promoter activators, primary screen, cell-based, luciferase luminescence, HEK293 lucGAA850 | activation, % at 6 µM | actives 0.56% (n = 360,000) | HEK293 lucGAA850 FXN promoter luciferase reporter, 24 h; percent of 10 µM SAHA response;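 active = activation above the average of all compounds screened plus 3 SD, cutoff fixed separately per campaign, cut at about 7.5% in these data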
AHR act: AHR activators, primary screen, cell-based, luminescence, luciferase reporter, human. Aryl hydrocarbon receptor (Homo sapiens), P35869. AHR-responsive luciferase reporter cells. activation, % at 5 µM. actives 2.5% (n = 320,000); in the data active = activation above about 47%
Target sequence (P35869 whole entry, looked up): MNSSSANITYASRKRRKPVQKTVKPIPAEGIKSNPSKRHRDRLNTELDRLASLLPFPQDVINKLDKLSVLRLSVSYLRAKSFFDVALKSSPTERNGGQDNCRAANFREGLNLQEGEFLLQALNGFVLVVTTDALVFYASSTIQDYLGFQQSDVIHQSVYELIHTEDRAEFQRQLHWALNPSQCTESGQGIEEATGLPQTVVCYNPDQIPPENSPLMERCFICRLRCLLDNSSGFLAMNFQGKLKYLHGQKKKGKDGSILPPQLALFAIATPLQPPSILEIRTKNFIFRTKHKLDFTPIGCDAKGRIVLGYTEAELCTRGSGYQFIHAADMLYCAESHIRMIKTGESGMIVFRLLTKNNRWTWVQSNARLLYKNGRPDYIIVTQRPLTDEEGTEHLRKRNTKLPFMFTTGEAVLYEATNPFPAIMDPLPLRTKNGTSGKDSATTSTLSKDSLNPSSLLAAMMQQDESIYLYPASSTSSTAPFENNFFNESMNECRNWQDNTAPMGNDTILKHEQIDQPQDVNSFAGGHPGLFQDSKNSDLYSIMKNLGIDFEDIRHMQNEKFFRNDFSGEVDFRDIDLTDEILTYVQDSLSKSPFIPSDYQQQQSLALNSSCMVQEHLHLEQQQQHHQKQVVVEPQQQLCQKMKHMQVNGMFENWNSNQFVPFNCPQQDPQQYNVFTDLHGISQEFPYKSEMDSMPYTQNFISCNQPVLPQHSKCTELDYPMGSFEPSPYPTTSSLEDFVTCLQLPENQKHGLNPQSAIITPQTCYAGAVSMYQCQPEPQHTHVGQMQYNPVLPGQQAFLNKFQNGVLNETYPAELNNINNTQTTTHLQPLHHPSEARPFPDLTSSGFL
CTSL1 counter: Fasciola hepatica cathepsin L1 inhibitors, primary screen, counter-screen for PFM18AAP inhibitor project, biochemical, QFRET, fluorogenic peptide substrate; AID 1906, 2009; inhibition, % at 5.96 µM; actives 0.49% (n = 300,000); recombinant F. hepatica cathepsin L1, Z-Leu-Arg-MCA fluorescence;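 active = inhibition above the mean of all tested compounds plus 3 SD, set per screening campaign, cut at about 17% in these data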
SENP1 FRET inh: human SENP1 catalytic domain inhibitors, primary screen, biochemical, FRET, uHTS | Sentrin-specific protease 1 (Homo sapiens), Q9P0U3 | inhibition, % at 10 µM | actives 0.21% (n = 360,000) | AID 624204, 2012 | recombinant SENP1 catalytic domain, CyPet-SUMO1-YPet FRET cleavage;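 active = inhibition at least 30% at 10 µM, raw YFP signal under a set limit, fluorescence ratio 0.5 to 1.5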
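Test system: recombinant human SENP1 catalytic domain, His6-tagged / Medium: pH 8 Tris buffer with EDTA, NaCl, BME, BSA, NP40, catalase / Also added: SUMO1 FRET substrate flanked by Cypet and Ypet, 25 nM / Times: 50 min reaction at room temperature / Signal: FRET, CFP and YFP emission / Control set: no-enzyme low control and enzyme-plus-DMSO high control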
HDAC3 inh: HDAC3 deacetylase inhibitors, primary screen, biochemical, fluorescence, cell-free homogeneous; actives 0.15% (n = 320,000); AID 2718, 2010; Histone deacetylase 3 (Homo sapiens), O15379; recombinant HDAC3, fluorogenic peptide/trypsin coupled; inhibition, % at 8.3 µM; in the data active = inhibition above about 26%, passing the limit was not always enough; inconclusive = no clear call, values can overlap the other calls
GAA30 FXN cntr: GAA30 FXN promoter activators, confirmation, counter-screen for GAA850 frataxin promoter activator project, cell-based, luminescence, HEK293, lucGAA30, triplicate; shares compounds with FXN GAA850 act; HEK293 lucGAA30 FXN promoter luciferase, 24 h; DMSO = 0%, 5 µM ipriflavone = 100%; activation, % at 6 µM; actives 66% (n = 1,900); AID 588350, 2011;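 active = mean activation above the mean of solvent-only control wells plus 3 SD, cut at about 22% in these data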;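 also: counterscreen of GAA850 promoter hits where activity marks nonselective or luminescence artifacts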
FXN GAA850 conf: FXN GAA850 promoter activators in reporter cells, confirmation, cell-based, luminescence, HEK293 lucGAA850, triplicate | shares compounds with FXN GAA850 act | HEK293 lucGAA850 FXN promoter luciferase reporter, 24 h; 100% = activation by SAHA | activation, % at 6 µM | actives 86% (n = 1,900) | AID 588351, 2011;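 active = mean activation above a set limit taken from the primary screen, cut at about 8% in these data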
Large screens that a line does not name were inactive (follow-up assays come after a bar, where shown).

COC(=O)N/N=C/c1cn(CCCOc2ccccc2)c2ccccc12	none
Oc1sc(C=Nc2ccccc2)c2ccccc12	FXN GAA850 act 8.2, AHR act 50 | GAA30 FXN cntr 125 | FXN GAA850 conf 42
Cc1nn(-c2ccccn2)c2nc(-c3cccs3)cc(C(=O)NCc3ccco3)c12	none
Cc1cccc(/C=N/NC(=O)c2cccc(Cl)c2)n1	FXN GAA850 act 7.6 | GAA30 FXN cntr inactive | FXN GAA850 conf inactive
Cc1noc(C)c1S(=O)(=O)N(C)C[C@@H]1OCc2cnnn2CCCC(=O)N([C@H](C)CO)C[C@@H]1C	none (no result: M18AAP inhibitor, AHR act, CTSL1 counter, HDAC3 inh)
C=C(C)[C@@H]1C2=CC(C(=O)OC)=C(C[C@H](C(=C)C)[C@H]3O[C@H]3C3=C[C@H]1OC3=O)O2	FXN GAA850 act 14.5 (no result: M18AAP inhibitor, AHR act, CTSL1 counter, HDAC3 inh) | GAA30 FXN cntr inactive | FXN GAA850 conf inactive
CC(CNC(=O)c1ccccc1[N+](=O)[O-])NC(=O)c1ccccc1[N+](=O)[O-] (centres undefined)	none (no result: M18AAP inhibitor)
NC(=O)c1c(NC(=O)c2ccccc2)sc2c1CCc1ccccc1-2	FXN GAA850 act 7.7 | GAA30 FXN cntr 95 | FXN GAA850 conf 35
CCn1cc(/C=C/C(=O)c2ccc(O)cc2)c(C)n1	FXN GAA850 act 8.7 | GAA30 FXN cntr 102 | FXN GAA850 conf 24
COc1ccc(C(=O)COC(=O)[C@@H](NS(=O)(=O)c2ccccc2)C(C)C)cc1	none (no result: M18AAP inhibitor, CTSL1 counter)
CN(C)C(CNC(=O)c1cccc(S(=O)(=O)NCc2ccccc2)c1)c1ccccc1 (centres undefined)	none (no result: M18AAP inhibitor, AHR act, CTSL1 counter, HDAC3 inh)
Cc1cccc(/C=N/NC(=O)c2cccc([N+](=O)[O-])c2)n1	FXN GAA850 act 12.2 | GAA30 FXN cntr inactive | FXN GAA850 conf 11.4
CCN(CC(=O)Nc1cc(Cl)ccc1C)C(=O)c1ccc2c(=O)n3c(nc2c1)CCC3	none (no result: M18AAP inhibitor)
Oc1c(N=NC(=S)Nc2ccccc2F)c2ccccc2n1Cc1ccccc1	none
NC(=S)N/N=C/c1ccc2ccccc2c1	none
COc1ccc(OC(F)(F)F)cc1CC1(C)C(=O)Nc2ccc(S(=O)(=O)NC3CCCCC3)cc21 (centres undefined)	FXN GAA850 act 17 (no result: M18AAP inhibitor, AHR act, CTSL1 counter, HDAC3 inh) | GAA30 FXN cntr inactive | FXN GAA850 conf 14
Cc1ccc(NCCC(=O)c2cccs2)cc1	none
CCOc1ccc(C(=O)Nc2cc3c(cc2N2CCCC2)n(CC)c(=O)n3CC)cc1OCC	none
COc1cc(/C=C/C(=O)O)ccc1O	FXN GAA850 act 16 (no result: M18AAP inhibitor) | GAA30 FXN cntr inactive | FXN GAA850 conf inactive
COc1cc(C(=O)O/N=C2\C=CC(=O)C(C)=C2)cc(OC)c1OC	FXN GAA850 act 9.2, HDAC3 inh 62 | GAA30 FXN cntr 35 | FXN GAA850 conf 19
O=C(Nc1cccc(C(F)(F)F)c1)C(=O)N1CCCCC1	FXN GAA850 act 8.1 | GAA30 FXN cntr 52.7 | FXN GAA850 conf 21.2
Cc1cnc(NC(=O)Nc2ccc(Cl)cc2)s1	FXN GAA850 act 8.2 | GAA30 FXN cntr 74 | FXN GAA850 conf 46
O=C(CSc1nc2ccccc2o1)NC1CCCC1	FXN GAA850 act 7.6 | GAA30 FXN cntr inactive | FXN GAA850 conf inactive
NC(=S)N/N=C/c1ccccc1O	none
Cc1cc(Br)cn2c(Cc3ccsc3)c(C(C)(C)C)nc12	none (no result: M18AAP inhibitor, FXN GAA850 act, AHR act, CTSL1 counter, HDAC3 inh)
CC(C)c1ccc2c(c1)C1(NN=C(c3ccccc3)S1)C(=O)N2 (centres undefined)	FXN GAA850 act 7.9 | GAA30 FXN cntr inactive | FXN GAA850 conf inactive
CCOc1ccc2nc(N3C(=O)CNC3=S)sc2c1	none
C=CCNC(=O)c1c(Br)cnn1-c1ccc(C)cc1	FXN GAA850 act 8.2 | GAA30 FXN cntr 105 | FXN GAA850 conf 33
COc1cc([N+](=O)[O-])cc(/C=N/NC(=O)c2cc(-c3ccccc3)nc3ccccc23)c1O	none
CC(C)C[C@@]12C(=O)N(c3cccc(Br)c3)C(=O)N1[C@H](c1ccc(F)cc1)[C@@H]1C(=O)N(C3CCCCC3)C(=O)[C@@H]12	FXN GAA850 act 11 (no result: M18AAP inhibitor) | GAA30 FXN cntr inactive | FXN GAA850 conf 10.0
COc1cc(/C=C/c2ccc3cccc(O)c3n2)cc(Cl)c1OC	FXN GAA850 act 13 | GAA30 FXN cntr inactive | FXN GAA850 conf inactive
CCNc1nc(CSc2ccccc2)nc2sc(C)c(C)c12	FXN GAA850 act 18 | GAA30 FXN cntr inactive | FXN GAA850 conf 13
O=C(O)CCC(=O)NCc1c(Cl)cccc1Sc1ccc(Cl)cc1	none
Cc1ccccc1C(=O)Nc1cccc(-c2ccc(N3CCOCC3)nn2)c1	none (no result: M18AAP inhibitor)
CC12CCC(=O)C=C1C(F)CC1C2C(O)CC2(C)C1CCC2(O)C(=O)CO (centres undefined)	none (no result: M18AAP inhibitor, AHR act, CTSL1 counter, HDAC3 inh)
O=C(CSc1nc2ccccc2c(=O)n1CCCO)NCc1ccccc1	none
COc1ccc(C(=O)c2[nH]c(N)c(C(=O)NCCc3c[nH]c4ccccc34)c2-c2c(F)cccc2Cl)cc1	none (no result: M18AAP inhibitor, FXN GAA850 act, AHR act, CTSL1 counter, HDAC3 inh)
CCOC(=O)c1c(CSC(=N)N)n(-c2ccc(Br)cc2)c2cc(Br)c(OC(C)=O)cc12	none (no result: AHR act, CTSL1 counter, HDAC3 inh)
Cc1nc(NC(=O)c2ccccc2)sc1-c1csc(Nc2ccc(Cl)cc2Cl)n1	none (no result: FXN GAA850 act, SENP1 FRET inh)
CCCN(CCC)S(=O)(=O)c1cccc(C(=O)Nc2ccc3c(c2)OCO3)c1	none
CN(C)/C=C/C(=O)c1ccc(Oc2ccccc2)cc1	FXN GAA850 act 7.8, HDAC3 inh inconclusive | GAA30 FXN cntr 103.0 | FXN GAA850 conf 33.3
CC1(Cc2ccc(F)cc2)C(=O)Nc2ccc(S(=O)(=O)NC3CCCCC3)cc21 (centres undefined)	FXN GAA850 act 9.7 (no result: M18AAP inhibitor, AHR act, CTSL1 counter, HDAC3 inh) | GAA30 FXN cntr inactive | FXN GAA850 conf inactive
C[C@H](CO)N1C[C@H](C)[C@H](CN(C)C(=O)N[C@H](C)c2ccccc2)OCc2ccccc2-c2c(n(C)c3ccccc23)C1=O	FXN GAA850 act 14.4 (no result: M18AAP inhibitor, AHR act, CTSL1 counter, HDAC3 inh) | GAA30 FXN cntr inactive | FXN GAA850 conf inactive
COc1ccc(NC(=O)N(C)C[C@H]2OCCCC[C@H](C)Oc3ccc(NC(=O)Nc4ccc5c(c4)OCO5)cc3C(=O)N([C@@H](C)CO)C[C@@H]2C)cc1	none (no result: M18AAP inhibitor, AHR act, CTSL1 counter, HDAC3 inh)
COc1ccccc1-c1nnc(N)s1	none
Nn1nnc2ccccc21	FXN GAA850 act 20 (no result: M18AAP inhibitor) | GAA30 FXN cntr 46 | FXN GAA850 conf 16
CCOC(=O)c1c(CSc2ccccc2)n(C)c2cc(Br)c(O)c(CN(C)C)c12	FXN GAA850 act 19 | GAA30 FXN cntr inactive | FXN GAA850 conf 12
